Compound activity from PubChem.
UCH37 DUB inh: blocks the human deubiquitinase UCH37. AID 588478. 0.33% of 330,000 active. purified proteasome/UCH37, Ub-AMC cleavage fluorescence. inhibition, % (test concentration not listed);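 active = mean inhibition over replicate wells above about 20%, limit read from the data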
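Schedule: 30 min plus 25 min, room temperature / Material: human UCH37 within purified proteasomes / Technique: AMC fluorescence intensity at 355/460 nm / Buffer or medium: pH 7.4 Tris-HCl (50 mM) with ovalbumin, ATP-MgCl2, DTT / Controls: wells without proteasome as full block, compound-free enzyme plus substrate as uninhibited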
SIRT5 inh: inhibitors of human sirtuin-5 desuccinylase; AID 652115; inhibition, % at 15 µM; Purified SirT5, succinyl-peptide AMC, trypsin-coupled fluorescence; Q9NXA8; 1.1% of 330,000 active; in the data active = inhibition above about 15%
FGF22 binding: binders of recombinant human FGF22 by thermal shift; SYPRO orange fluorescence; percent of sucrose octasulfate shift, DMSO zero; activity (Tm shift, normalised), % at 9.99 µM; 1.5% of 340,000 active; AID 651658; Q9HCT0;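 active = mean Tm shift, scaled 0 neutral to 100 positive control, at about 1.3% or above, every replicate too, limit read from the data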
Target sequence (Q9HCT0 whole entry, looked up): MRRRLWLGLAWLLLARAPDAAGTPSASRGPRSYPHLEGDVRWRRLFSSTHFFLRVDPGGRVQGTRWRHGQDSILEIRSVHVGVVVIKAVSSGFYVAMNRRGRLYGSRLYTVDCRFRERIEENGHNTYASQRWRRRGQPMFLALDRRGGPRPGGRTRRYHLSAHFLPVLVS
NSD2 HMT inh: blocks human histone methyltransferase NSD2; AID 743445; NSD2 peptide methylation, AlphaScreen, 120 min; inhibition, % at 12.5 µM; 0.54% of 310,000 active; in the data active = inhibition above about 50%
Casp6 inh: inhibitors of human caspase-6; inhibition, % at 12.5 µM; purified caspase-6, Z-VEID-R110 cleavage fluorescence; 0.53% of 350,000 active; AID 686996; P55212;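 active = mean inhibition across replicates at least about 35%, with every replicate also reaching that limit, limit read from the data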
Target sequence (P55212 24-179 limits assumed): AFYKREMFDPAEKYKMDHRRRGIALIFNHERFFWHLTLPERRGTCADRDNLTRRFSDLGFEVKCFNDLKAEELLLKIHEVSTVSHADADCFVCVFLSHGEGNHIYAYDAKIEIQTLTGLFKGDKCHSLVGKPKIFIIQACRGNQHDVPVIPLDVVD
Target sequence (P55212 194-293 limits assumed): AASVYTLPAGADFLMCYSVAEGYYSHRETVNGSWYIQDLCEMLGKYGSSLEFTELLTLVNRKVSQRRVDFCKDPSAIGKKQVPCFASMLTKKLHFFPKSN
Numbers stand for hits; 0 = inactive; - = no result shown; ! = not active in a repeat. Only some compounds are listed: those with a hit (about 2.6% of all), similar ones and a draw of the others.

SMILES | UCH37 DUB inh | SIRT5 inh | FGF22 binding | NSD2 HMT inh | Casp6 inh
CCOC(=O)N(O)c1ccc(C=Cc2ccccc2)cc1 | - | 0 | 0 | - | 67
CC(C)N1CCN(Cc2cnc(-c3ccccc3)s2)CC1CCO (configuration not stated) | 0 | 22.0 | - | 0 | 0
C[C@H]1CN([C@@H](C)CO)C(=O)c2cc(C#CC3CCCC3)cnc2O[C@@H]1CN(C)C(=O)C1CCC1 | - | 0 | 0 | - | 0
CNC(C)C(=O)NC(C(=O)NC(C(=O)Nc1cccc2ccccc12)C(C)C)C(C)C (configuration not stated) | - | 0 | 0 | - | 0
CC(=O)c1ccc(NC(=S)Nc2cccc3ccccc23)cc1 | 0 | 0 | 0 | 0 | 0
CN(C)C(=O)C[C@@H]1CC[C@@H]2[C@H](COC[C@H](O)CN2Cc2ccc(C(F)(F)F)cc2)O1 | - | 0 | 0 | - | 0
C[C@H]1CN([C@@H](C)CO)C(=O)Cc2cc(NC(=O)Nc3ccc(F)cc3)ccc2O[C@H]1CN(C)Cc1ccncc1 | - | 0 | 0 | - | 0
CCc1cc(Cn2nc(C(=O)O)cc2-c2ccccc2)on1 | 22 | 0 | 0 | - | 0
Cc1ccccc1-c1nc(NC(C)C)nc2ccsc12 | - | 0 | 0 | 0 | 0
O=C(C[C@@H]1C=C[C@H](NC(=O)C2CC2)[C@@H](CO)O1)NCC1CC1 | - | 0 | 0 | - | 0
O=C(CN1CCN(S(=O)(=O)c2ccccc2)CC1)Nc1ccc(N2CCOCC2)cc1 | 0 | - | - | 0 | -
Fc1cccc(Cc2c(-c3cccc(Br)c3)nc3c(Cl)cc(C(F)(F)F)cn23)c1 | - | 0 | 0 | - | 0
COc1ccc(S(=O)(=O)N(C)C[C@@H]2Oc3ccc(NC(=O)Nc4ccc(F)cc4)cc3C(=O)N([C@H](C)CO)C[C@@H]2C)cc1 | - | 18 | 0 | - | 0
C[C@H]1CN([C@@H](C)CO)S(=O)(=O)c2ccc(-c3ccncc3)cc2O[C@H]1CN(C)C | - | 0 | 0 | - | 0
N#C/C(=C/c1ccc(N2CCOCC2)o1)C(=O)Nc1ccccc1 | 0 | 0 | 0 | 0 | 0
COc1ccc(S(=O)(=O)Nc2cccc3c2O[C@@H](CN(C)Cc2ccc(Oc4ccccc4)cc2)[C@@H](C)CN([C@@H](C)CO)C3=O)cc1 | - | 0 | 0 | - | 0
CCCCOCCCNC(=O)C[C@@H]1C[C@@]2(C(=O)OCC)CCC=C2N(Cc2ccco2)C1=O | - | 0 | 0 | - | 49.5
Cc1ccc(S(=O)(=O)N(C)C[C@H]2OCCCC[C@H](C)Oc3ccc(NC(=O)CCC(F)(F)F)cc3C(=O)N([C@H](C)CO)C[C@H]2C)cc1 | - | 0 | - | - | 0
O=C(Nc1ccc2c(c1)OCO2)N[C@@H]1CC[C@H](CCNC(=O)C2CC2)O[C@H]1CO | - | 0 | 0 | - | 0
CC(NC(=O)Nc1ccccn1)N1C(=O)C2C3C=CC(C3)C2C1=O (configuration not stated) | 23.3 | - | - | 0 | -
O=C(O)c1cccc(Cn2c(Cl)c(C=NNC(=O)c3ccccc3)sc2=O)c1 | 0 | - | - | - | -
CCN1CCN(C2=C(NS(=O)(=O)c3ccc(Br)cc3)C(=O)c3ccccc3C2=O)CC1 | 0 | 0 | 0 | 90.4 | 68.5
COc1ccc(S(=O)(=O)N(C)C[C@H]2OCCCC[C@@H](C)Oc3ccc(NC(=O)Nc4ccc(F)cc4)cc3C(=O)N([C@H](C)CO)C[C@H]2C)cc1 | - | 16.2 | 0 | - | 0
C[C@H]1CN([C@@H](C)CO)S(=O)(=O)c2ccc(C#Cc3ccccc3F)cc2O[C@H]1CN(C)C(=O)c1ccc2c(c1)OCO2 | - | 16.8 | 0 | - | 0
CC(C)Nc1nc(SC(C)C(=O)Nc2ccccc2)nc(N(C)C)n1 (configuration not stated) | 0 | 0 | 0 | 0 | 0
